# Assay results from ChEMBL document CHEMBL4689842, “EUbOPEN Chemogenomics Library wave 1” (2021).
# “And” between values parts separate entries of the source, which are not always exact repeats. Equal values may be shown once.
# System: U2OS
# Test: Multiplex assay against U2OS
# Type: toxicity, cell-based
# Conditions: human, 10 µM, compound concentration 10 uM
# How it was run: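 Values for tubulin, mitochondrial-mass and membrane-permeability phenotypes are per cents of cells with healthy nuclei. These cells were identified by CellPathfinder machine-learning gating of live cells that had been stained at seeding with Hoechst33342, BioTracker Green Microtubule Cytoskeleton Dye, MitoTracker Red and Annexin V Alexa Fluor 680 and imaged on a CQ1 microscope at 37°C and 5% CO2 after compound addition. The gating first set Hoechst high-intensity objects apart from normal cells, then split normal cells into healthy, pyknosed or fragmented nuclei, and pyknosed cells into mitotic or apoptotic.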
smiles,measurement,setting,value
CN(c1ccccc1CNc1nc(Nc2ccc3c(c2)CC(=O)N3)ncc1C(F)(F)F)S(C)(=O)=O,Population Apoptotic (%),"12 h, replicate 1",40% and 75%
same,Population Healthy Nuclei (%),"12 h, replicate 1",44% and 89%
same,Population Hoechst High Intensity Objects (%),"12 h, replicate 1",7% and 4%
same,Population Mitochondria Different-Phenotype (%),"12 h, replicate 1",30% and 26%
same,Population Mitotic Cells (%),"12 h, replicate 1",59% and 25%
same,Population Normal (%),"12 h, replicate 1",92% and 95%
same,Population Tubulin-Different-Phenotype (%),"12 h, replicate 1",72% and 24%
same,Total Cell Count,"12 h, replicate 1",122 and 100
same,Population Apoptotic (%),"12 h, replicate 2",91% and 33%
same,Population Fragmented Nuclei (%),"12 h, replicate 2",23% and 11%
same,Population Healthy Nuclei (%),"12 h, replicate 2",59% and 85%
same,Population Hoechst High Intensity Objects (%),"12 h, replicate 2",17% and 6%
same,Population Membrane Permeable-Phenotype (%),"12 h, replicate 2",27% and 12%
same,Population Mitochondria Different-Phenotype (%),"12 h, replicate 2",37% and 32%
same,Population Normal (%),"12 h, replicate 2",82% and 93%
same,Population Tubulin-Different-Phenotype (%),"12 h, replicate 2",55% and 32%
same,Total Cell Count,"12 h, replicate 2",116 and 91
same,Population Fragmented Nuclei (%),"24 h, replicate 1",16%
same,Population Healthy Nuclei (%),"24 h, replicate 1",56% and 83%
same,Population Mitochondria Different-Phenotype (%),"24 h, replicate 1",57% and 45%
same,Population Normal (%),"24 h, replicate 1",81% and 96%
same,Population Tubulin-Different-Phenotype (%),"24 h, replicate 1",72% and 37%
same,Total Cell Count,"24 h, replicate 1",125 and 100
same,Population Apoptotic (%),"24 h, replicate 2",59% and 30%
same,Population Fragmented Nuclei (%),"24 h, replicate 2",13% and 10%
same,Population Healthy Nuclei (%),"24 h, replicate 2",53% and 78%
same,Population Hoechst High Intensity Objects (%),"24 h, replicate 2",19% and 8%
same,Population Mitochondria Different-Phenotype (%),"24 h, replicate 2",51% and 52%
same,Population Mitotic Cells (%),"24 h, replicate 2",40% and 69%
same,Population Normal (%),"24 h, replicate 2",80% and 91%
same,Population Tubulin-Different-Phenotype (%),"24 h, replicate 2",48% and 38%
same,Total Cell Count,"24 h, replicate 2",130 and 91
